In ChEMBL document CHEMBL1629417, “Benzophenones and biflavonoids from Rheedia edulis” (J Nat Prod, 2010):

Assays:
[1] = test system: Radical scavenging activity; assay: Antioxidant activity assessed as DPPH radical scavenging activity; assay type: functional
Summary of the method: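 Follows a previously described method. Trolox and gallic acid serve as reference antioxidants. Scavenging is expressed as percent inhibition of DPPH relative to DMSO-treated controls, and IC50 values are derived from it.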

[2] = Antioxidant activity assessed as ABTS radical scavenging activity; assay type: functional
Summary of the method: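 Based on the Re et al. ABTS radical cation decolorization method, with modifications. Trolox and gallic acid serve as reference antioxidants. Percent inhibition of ABTS is calculated as in the DPPH assay, relative to DMSO-treated controls, and IC50 values are derived from it.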

Row | IC50 [1] | IC50 [2] | SMILES
1 | 70.8 µM | 48.4 µM | Cc1c(C)c2c(c(C)c1O)CCC(C)(C(=O)O)O2 (stereo unspecified) [TROLOX]
2 | 766 µM | 287 µM | CC(C)=CC[C@H]1C[C@]2(CC=C(C)C)C(=O)[C@@](CC=C(C)C)(C(=O)C(C(=O)c3ccccc3)=C2O)C1(C)C [6-EPI-CLUSIANONE]

Row | SMILES | IC50 [1] | IC50 [2]
3 | O=C(O)c1cc(O)c(O)c(O)c1 [GALLIC ACID] | 33.9 µM | 19.8 µM
